What was measured:
Nucleic Acid [1] = experiment: Antitumor potency on human colon WIDR cell lines.; assay type: functional, cell-based
Method in brief: (§1)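 Human lines kept in RPMI-1640 with 5% FBS, L-glutamine and penicillin/streptomycin; seeded as single-cell suspensions at 2000 (MCF-7), 500 (WiDr) or 750 (2780) cells/well. Drugs in DMSO, serially diluted in PBS pH 7.4 in half-log steps, were added on day 2 (final DMSO ≤0.1%). Exposure 6 days at 37 °C, 5% CO2. MTT was added for 4 h, formazan dissolved in DMSO, A570 read as % of untreated control. 6 wells per concentration, ≥2 assays, IC50s averaged.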

Nucleic Acid [2] = experiment: Antitumor potency on human breast MCF-7 cell lines.; assay type: functional, cell-based; details: MCF7; method in brief: as §1
Nucleic Acid [3] = experiment: Antitumor potency on human ovarian 2780 cell lines.; assay type: functional; method in brief: as §1
P388 = experiment: Antitumor potency on P388 leukemia cells in culture; assay type: functional, cell-based; details: Mus musculus
Method in brief: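 P388 cells (ATCC CCL-46) plated as a single-cell suspension at 300 cells/well. Drugs in DMSO, serially diluted in PBS pH 7.4 in half-log steps, were added on day 1 (final DMSO ≤0.1%). Exposure 6 days at 37 °C, 5% CO2. MTT was added for 4 h, formazan dissolved in DMSO, absorbance read at 570 nm as % of untreated control. 6 wells per concentration, ≥2 assays, IC50 averaged.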

Mus musculus = species on record: Mus musculus; experiment: Minimum effective dose was measured against P388 leukemia in mice.; assay type: functional

SMILES | IC50 (Nucleic Acid [1]) [nM] | IC50 (Nucleic Acid [2]) [nM] | IC50 (Nucleic Acid [3]) [nM] | IC50 (P388) [nM] | MED (Mus musculus)
CO[C@@]12C(COC(N)=O)c3c(O)c(/N=C4\C=CC(=O)C([N+](=O)[O-])=C4)c(C)c(O)c3N1CC1NC12 (some centres undefined) | 25.5 | 22.7 | 10.8 |  | 
CO[C@@]12C(COC(N)=O)C3=C(C(=O)C(C)=C(Nc4ccc(F)cc4)C3=O)N1CC1NC12 (some centres undefined) | 1.63 | 1.77 | 3.03 | 3.03 | 
CO[C@@]12C(COC(N)=O)C3=C(C(=O)C(C)=C(OC4CC4)C3=O)N1CC1NC12 (some centres undefined) | 0.21 | 1.12 | 0.56 | 0.63 | 0.13 µmol/kg
CO[C@@]12C(COC(N)=O)c3c(O)c(N=C4C=CC(=O)C=C4)c(C)c(O)c3N1CC1NC12 (some centres undefined) | 6.3 | 16.9 | 16.4 | 5.86 | 
CO[C@@]12C(COC(N)=O)C3=C(C(=O)C(C)=C(Nc4ccc(I)cc4)C3=O)N1CC1NC12 (some centres undefined) | 0.63 | 2.84 | 1.6 | 1.62 | 
CO[C@@]12C(COC(N)=O)C3=C(C(=O)C(C)=C(NCCc4ccco4)C3=O)N1CC1NC12 (some centres undefined) | 40.3 | 36.6 | 59.5 | 26.6 | 
CO[C@@]12C(COC(N)=O)C3=C(C(=O)C(C)=C(OCCO)C3=O)N1CC1NC12 (some centres undefined) | 4.22 | 3.69 | 6.85 | 0.71 | 0.017 µmol/kg
CO[C@@]12[C@H](COC(N)=O)C3=C(C(=O)C(C)=C(N)C3=O)N1C[C@@H]1N[C@@H]12 [MITOMYCIN] | 13 | 32.2 | 14.8 | 50.8 | 
COC1=C(C)C(=O)C2=C(C1=O)[C@@H](COC(N)=O)[C@@]1(OC)[C@H]3N[C@H]3CN21 [MITOMYCIN A] | 0.052 | 0.63 | 0.22 | 0.24 | 0.14 µmol/kg
CO[C@@]12C(COC(N)=O)C3=C(C(=O)C(C)=C(Nc4ccc5[nH]ccc5c4)C3=O)N1CC1NC12 (some centres undefined) | 1.07 | 1.1 | 3.1 |  | 
CO[C@@]12C(COC(N)=O)C3=C(C(=O)C(C)=C(NCCc4ccccn4)C3=O)N1CC1NC12 (some centres undefined) | 26.2 | 22.8 | 77.4 | 53.5 | 
CO[C@@]12C(COC(N)=O)C3=C(C(=O)C(C)=C(OCCSSCCO)C3=O)N1CC1NC12 (some centres undefined) | 1.48 | 3.92 | 1.36 | 1.87 | 0.026 µmol/kg
CO[C@@]12C(COC(N)=O)C3=C(C(=O)C(C)=C(OCc4ccccc4)C3=O)N1CC1NC12 (some centres undefined) | 0.13 | 1.43 | 0.26 | 0.018 | 0.24 µmol/kg
CO[C@@]12C(COC(N)=O)C3=C(C(=O)C(C)=C(NCCCO)C3=O)N1CC1NC12 (some centres undefined) | 102 | 132 | 76.4 | 459 | 
CO[C@@]12C(COC(N)=O)C3=C(C(=O)C(C)=C(OCCSc4ccccc4)C3=O)N1CC1NC12 (some centres undefined) | 0.15 | 1.4 | 0.53 | 1.21 | 6.73
CO[C@@]12C(COC(N)=O)C3=C(C(=O)C(C)=C(Nc4cccc(I)c4)C3=O)N1CC1NC12 (some centres undefined) | 0.21 | 1.87 | 1.68 | 1.42 | 
CO[C@@]12C(COC(N)=O)C3=C(C(=O)C(C)=C(Nc4nc(C)cs4)C3=O)N1CC1NC12 (some centres undefined) | 1.32 | 3.13 | 1.74 | 0.5 | 
CO[C@@]12C(COC(N)=O)C3=C(C(=O)C(C)=C(OCCOc4ccccc4)C3=O)N1CC1NC12 (some centres undefined) | 0.12 | 0.72 | 0.16 | 0.082 | 3.5 µmol/kg
CO[C@@]12C(COC(N)=O)C3=C(C(=O)C(C)=C(OCC4CCC4)C3=O)N1CC1NC12 (some centres undefined) | 0.19 | 0.21 | 0.27 | 0.41 | 0.99 µmol/kg
CO[C@@]12C(COC(N)=O)c3c(O)c(N=C4C=CC(=N)C=C4)c(C)c(O)c3N1CC1NC12 (some centres undefined) | 28.8 | 13.1 | 50 | 18.8 | 
CO[C@@]12C(COC(N)=O)c3c(O)c(/N=C4\C=CC(=O)C(I)=C4)c(C)c(O)c3N1CC1NC12 (some centres undefined) | 6.52 | 16.3 | 29 |  | 
CO[C@@]12C(COC(N)=O)C3=C(C(=O)C(C)=C(OCCOCCO)C3=O)N1CC1NC12 (some centres undefined) | 25.8 | 80.6 | 36.6 | 18.7 | 0.3 µmol/kg
CO[C@@]12C(COC(N)=O)C3=C(C(=O)C(C)=C(Nc4ccc([N+](=O)[O-])cc4)C3=O)N1CC1NC12 (some centres undefined) | 0.42 | 1.53 | 0.59 | 0.44 | 
CO[C@@]12C(COC(N)=O)C3=C(C(=O)C(C)=C(Nc4ccccc4)C3=O)N1CC1NC12 (some centres undefined) | 1.09 | 1.32 | 2.6 | 1.71 | 
CO[C@@]12C(COC(N)=O)c3c(O)c(/N=C4/C=CN=N4)c(C)c(O)c3N1CC1NC12 (some centres undefined) | 13 | 72.4 | 38.5 | 15.5 | 
COCCOCCOC1=C(C)C(=O)C2=C(C1=O)C(COC(N)=O)[C@@]1(OC)C3NC3CN21 (some centres undefined) | 4.57 | 8.22 | 4.57 | 4.1 | 0.11 µmol/kg
C#CCNC1=C(C)C(=O)C2=C(C1=O)C(COC(N)=O)[C@@]1(OC)C3NC3CN21 (some centres undefined) | 3.9 | 4.4 | 2.1 | 9.7 | 
CO[C@@]12C(COC(N)=O)C3=C(C(=O)C(C)=C(OCC4CC4)C3=O)N1CC1NC12 (some centres undefined) | 0.16 | 0.51 | 0.45 | 0.31 | 1.03 µmol/kg
CO[C@@]12C(COC(N)=O)C3=C(C(=O)C(C)=C(Nc4ccc(Br)cc4)C3=O)N1CC1NC12 (some centres undefined) | 1.19 | 2.66 | 1.84 | 1.92 | 
